Jurkat tox 60K = cytotoxicity toward Jurkat T cells, primary screen, cytotoxicity control, cell-based, Jurkat E6.1, 60K MLSMR library; Jurkat E6.1 viability, ATP luminescence, 48 h; inhibition, % at 4 µM; 56,000 compounds, 1.2% hits;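 active means inhibition above the mean inhibition of all tested compounds plus 3 SD, cut at about 28% in these data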
SF1 activator = activators of human SF-1, primary screen, cell-based, CHO-K1, Gal4-SF-1 LBD, luciferase luminescence; Steroidogenic factor 1 (Homo sapiens), Q13285; CHO-K1 Gal4-SF-1 LBD luciferase reporter; % increase over DMSO SF-1-specific signal; activation, % at 10 µM; 65,000 compounds, 1.9% hits;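 active means activation above the mean activation of all tested compounds plus 3 SD, cut at about 50% in these data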
Target sequence (Q13285 whole entry, looked up, the tested form may be a part): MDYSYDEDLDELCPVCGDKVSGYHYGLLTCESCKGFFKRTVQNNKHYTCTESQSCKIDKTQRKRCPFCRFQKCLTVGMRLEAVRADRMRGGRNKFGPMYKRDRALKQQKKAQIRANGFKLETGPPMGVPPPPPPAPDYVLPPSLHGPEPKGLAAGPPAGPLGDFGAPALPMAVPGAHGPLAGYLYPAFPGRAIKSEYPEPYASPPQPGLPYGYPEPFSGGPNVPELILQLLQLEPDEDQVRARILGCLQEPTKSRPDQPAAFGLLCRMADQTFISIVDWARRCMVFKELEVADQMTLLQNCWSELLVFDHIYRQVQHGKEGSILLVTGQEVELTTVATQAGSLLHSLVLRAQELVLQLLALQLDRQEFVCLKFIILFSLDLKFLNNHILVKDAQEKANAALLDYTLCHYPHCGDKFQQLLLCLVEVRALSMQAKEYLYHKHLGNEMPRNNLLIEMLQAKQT
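Compound – one dose, 10 µM compound, 1% DMSO · Test system – transient Gal4-SF-1 LBD reporter, CHO-K1 · Input – 4,000 cells in each well · Read-out basis – percent activation relative to DMSO median and mock-transfected background · Replicates – single measurement per compound · Technique – steady-glow luciferase luminescence, read after 15 min reagent incubation · Timing – 20 h compound treatment, 37 °C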
RORA act = activators of orphan receptor RORA, primary screen, cell-based, luminescence | activation, % at 10 µM | CHO-K1 Gal4-RORA LBD luciferase reporter; percent increase over mock-subtracted basal signal | 65,000 compounds, 1.5% hits;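 active means activation above the mean of all tested compounds plus 3 SD, cut at about 49% in these data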;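 further: 0% = DMSO-treated RORA cells and 100% = added signal equal to DMSO minus mock-transfected cells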
HEK293 NFkB inh = inhibitors of PMA/ionomycin-induced NF-kB reporter, primary screen, antigen receptor NF-kB inhibitor project, cell-based, HEK-293 luciferase reporter, luminescence; 62,000 compounds, 0.21% hits; HEK-293 NF-kB luciferase reporter; AID 465, 2006; inhibition, % at 3 µM;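 active means inhibition above the mean of all tested compounds plus 3 SD, cut at about 40% in these data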;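 further: 0% = stimulated DMSO wells and 100% = 10 µM reference inhibitor 5653914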
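Material: HEK-293 cells with stable firefly luciferase reporter driven by four HIV NF-kB elements / Also added: PMA plus ionomycin mix as NF-kB-activating stimulus / Compound dosing: 3 µM once, 0.30% DMSO / Times: 1 h pretreatment, 16 h stimulation, 37 °C / Signal: luminescence / Evaluation: per-plate % inhibition versus controls / Benchmarks: DMSO and 10 µM reference inhibitor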
* = called active by the depositor. A selection: hits, their analogues and other compounds. The true share with any hit is near 3.9%.

What do the screens show for `CSc1ncccc1C(=O)OCc1ccccc1`?
Jurkat tox 60K: 1; SF1 activator: 30; RORA act: 46; HEK293 NFkB inh: 6

How did CCOc1cc(-c2cc(-c3ccc(N)cc3)nc(N)c2C#N)ccc1O do in these assays?
Jurkat tox 60K: -5; SF1 activator: 54*; RORA act: 32; HEK293 NFkB inh: 14

What do the screens show for `COc1ccc(OC)c2sc(NC(=O)c3ccc(Br)s3)nc12`?
Jurkat tox 60K: 1; SF1 activator: 53*; RORA act: -6; HEK293 NFkB inh: 12

How did Cc1cc(N2CCN(C3CCCC3)CC2)n2nc(C)c(-c3ccccc3)c2n1 do in these assays?
Jurkat tox 60K: -5; SF1 activator: 6; RORA act: -30; HEK293 NFkB inh: 8

Results for CSc1ncccc1C(=O)OCc1ccccc1F ?
Jurkat tox 60K: -5; SF1 activator: 29; RORA act: 89*; HEK293 NFkB inh: -5

What do the screens show for `O=C(Nc1cc(=O)c2ccccc2o1)N1CCCCC1`?
SF1 activator: 13; RORA act: 5; HEK293 NFkB inh: 8

What do the screens show for `O=C(NC1CCCC1)c1cc(-c2cccs2)on1`?
Jurkat tox 60K: 6; SF1 activator: 20; RORA act: 109*; HEK293 NFkB inh: -64

What do the screens show for `COC(=O)c1[nH]c2cc(OC)ccc2c1N`?
Jurkat tox 60K: -8; SF1 activator: 16; RORA act: 4; HEK293 NFkB inh: 20

Results for CCc1ccc(Nc2cc(=O)n(C3CCCCC3)c(=O)[nH]2)cc1 ?
Jurkat tox 60K: 0; SF1 activator: 52*; RORA act: 16; HEK293 NFkB inh: -12

How did O=C(Nc1ccc(NC(=O)C2CC2)nc1)c1ccncc1 do in these assays?
Jurkat tox 60K: -6; SF1 activator: -9; RORA act: -3; HEK293 NFkB inh: 7

Results for COc1ccc(-c2cc(C(=O)NC3CCCC3)no2)cc1OC ?
Jurkat tox 60K: -1; SF1 activator: 33; RORA act: 22; HEK293 NFkB inh: 6

Results for O=C(Nc1cccc(-c2nnc(-c3ccccc3)o2)c1)C1CCCCC1 ?
Jurkat tox 60K: -2; SF1 activator: 53*; RORA act: 49*; HEK293 NFkB inh: -34

How did CC1(C)SCC2C(=O)N3C(CSC3(C)C)C(=O)N21 (stereo unspecified) do in these assays?
Jurkat tox 60K: 0; SF1 activator: -6; RORA act: -1; HEK293 NFkB inh: 6

Results for Cc1csc(SCCN2C(=O)c3ccccc3C2=O)n1 ?
Jurkat tox 60K: -2; SF1 activator: 65*; RORA act: 73*; HEK293 NFkB inh: -35

How did CC1=CC(C)=Nc2ccc(C)cc2N1 do in these assays?
Jurkat tox 60K: 0; SF1 activator: 76*; RORA act: 58*; HEK293 NFkB inh: -23

Results for CCn1c2ccccc2c2nnc(SCC(=O)NC(CC(C)C)C(=O)OC)nc21 (stereo unspecified) ?
Jurkat tox 60K: 2; SF1 activator: -4; RORA act: -17; HEK293 NFkB inh: 3

Results for Cc1ccc2cc(CCNC(=O)c3ccco3)c(=O)[nH]c2c1 ?
Jurkat tox 60K: -5; SF1 activator: 64*; RORA act: 77*; HEK293 NFkB inh: -22

How did CC(=O)N(C)c1ccc(NC(=O)c2ccco2)cc1 do in these assays?
Jurkat tox 60K: 0; SF1 activator: 50*; RORA act: 33; HEK293 NFkB inh: -9

What do the screens show for `COc1ccc(CNc2ccc(C(=O)O)cc2)cc1`?
Jurkat tox 60K: 5; SF1 activator: 78*; RORA act: 13; HEK293 NFkB inh: 0

What do the screens show for `O=C(Nc1cc2nn(-c3ccccc3)nc2cc1Cl)c1ccco1`?
Jurkat tox 60K: 1; SF1 activator: 73*; RORA act: 25; HEK293 NFkB inh: -18

How did O=C1CSC(c2cccs2)N1c1ccccc1 (stereo unspecified) do in these assays?
Jurkat tox 60K: 0; SF1 activator: -12; RORA act: -12; HEK293 NFkB inh: 18

How did O=C(Nc1sc2c(c1C(=O)O)CCCC2)c1cccs1 do in these assays?
Jurkat tox 60K: 5; SF1 activator: 54*; RORA act: 67*; HEK293 NFkB inh: -22

Results for O=c1c2[nH]c3ccccc3c2ncn1C1CCCCC1 ?
Jurkat tox 60K: 5; SF1 activator: 20; RORA act: 61*; HEK293 NFkB inh: -7

What do the screens show for `CCN(CC)C(=O)Oc1ccc2c(=O)c(-c3ccccc3)coc2c1`?
Jurkat tox 60K: -2; SF1 activator: 8; RORA act: 82*; HEK293 NFkB inh: -36

Results for Cc1cc(Br)c2c(c1)=C(c1sc(N3CCCCCC3)nc1O)C(=O)N=2 ?
Jurkat tox 60K: -9; SF1 activator: 50*; RORA act: 34; HEK293 NFkB inh: -3

Results for Cc1ccc(CNc2ccc3c(c2)ncn3C)cc1 ?
Jurkat tox 60K: 3; SF1 activator: 57*; RORA act: 63*; HEK293 NFkB inh: -26

How did Cc1ccc(C)c(N2CCN(c3cc(C)nc4nnnn34)CC2)c1 do in these assays?
Jurkat tox 60K: -13; SF1 activator: -21; RORA act: 4; HEK293 NFkB inh: 4

Results for COC(=O)CCCCCC(CCC(=O)OC)NC(C)=O (stereo unspecified) ?
Jurkat tox 60K: -1; SF1 activator: -16; RORA act: 21; HEK293 NFkB inh: 11

How did CCOC(=O)C1=C(N)n2c(s/c(=C\c3ccco3)c2=O)=C(C(=O)OCC)C1c1ccco1 (stereo unspecified) do in these assays?
Jurkat tox 60K: 61*; SF1 activator: 6; RORA act: 4; HEK293 NFkB inh: 18

How did N#CCCSc1ccccc1NC(=O)c1ccc(S(=O)(=O)N2CCCC2)cc1 do in these assays?
Jurkat tox 60K: 0; SF1 activator: 26; RORA act: -7; HEK293 NFkB inh: -2

What do the screens show for `COCC(C)NC(=O)c1noc2c1CCc1cc(OC)ccc1-2` (stereo unspecified)?
Jurkat tox 60K: 1; SF1 activator: 68*; RORA act: 6; HEK293 NFkB inh: -6

How did CCCOc1ccc2oc(=O)c3c(c2c1)CCCN3C(=O)CN(C)Cc1ccccc1 do in these assays?
Jurkat tox 60K: 9; SF1 activator: -13; RORA act: -1; HEK293 NFkB inh: 4

Results for O=C(Nc1ccc(-c2nc3ccccc3[nH]2)cc1)c1ccco1 ?
Jurkat tox 60K: 3; SF1 activator: 78*; RORA act: 34; HEK293 NFkB inh: -41

How did CCSc1nc(-c2cccs2)nc2c1c(=O)n(C)c(=O)n2C do in these assays?
Jurkat tox 60K: -4; SF1 activator: 2; RORA act: 5; HEK293 NFkB inh: 4

Results for COc1ccc(CNc2ccc3c(c2)nc(C)n3C)cc1 ?
Jurkat tox 60K: 0; SF1 activator: 79*; RORA act: 38; HEK293 NFkB inh: -4
